Pemphigus Ab inh: human desmoglein-3 autoantibody binding inhibition; P32926; DSG3-coupled beads, scFv-anti-DSG3-GFP binding, flow cytometry; active compounds read low; binding (percent of control), % at 10 µM; hit rate 0.48% among 310,000; AID 588358;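 active means binding more than 3 SD below its plate's average and above zero; inconclusive means below that plate limit but binding exactly zero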;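 further: hits lower antibody fragment binding to DSG3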
LANA-H2B inh: blocks KSHV LANA binding to histone H2A/H2B; inhibition, % (no concentration beside the values); hit rate 0.6% among 320,000; AID 2629; cell-free LANA-H2A/H2B peptide, fluorescence polarization; in the data active means inhibition mostly above about 10%, no sharp cut-off; inactive means mostly below about 6.7%
Arr AP2 block: human beta-arrestin and AP2 interaction inhibition. AID 504490. inhibition, % at 10 µM. hit rate 0.31% among 340,000. FITC-arrestin peptide / GST-AP2 beads, flow cytometry; AP2 beta2 appendage carries R879A mutation;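 active means inhibition above a set limit, near 3 SD of compounds lacking own fluorescence, cut at about 54% in these data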;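 further: plate controls were DMSO wells for no effect and 5 µM unlabelled arrestin peptide for full effect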
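Assay system: GST-AP2 R879A bound to glutathione beads, E. coli-expressed; Medium: PBS with 0.05% Tween 20 and 0.1% BSA; Also added: fluorescein-tagged arrestin peptide at 50 nM final; Timing: 12 min plus 1 h, RT; Measured by: flow cytometry, FL1 (488/535 nm); Evaluation: percent drop in bead-associated FITC signal.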
T cell modulator: T cell immune modulation candidate; 2C CD8+ T cell-vesicle binding, flow cytometry; active compounds read low; response (vesicle binding), % at 7 µM; hit rate 0.068% among 330,000;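 active means response, share of CD8 T cells binding vesicles, and their 90th percentile fluorescence all below set limits, cut at about 80% in these data, passing the limit was not always enough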;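 further: values below 100% mean blocked vesicle binding to the CD8+ T cells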
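incubation = binding step 1.5 h, 37 °C, antibody labelling 20 min, ice | test system = 2C mouse CD8+ T cells | read-out basis = percent CD8+ FL2 mean versus row control | controls = Peptide-free naked vesicles (low) and QL9 vesicles with 0.7% DMSO vehicle (high) | detection = flow cytometry of vesicle-bound cells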
GASC-1 inh: human JMJD2C demethylase inhibition. inhibition, % at 2.35 µM. hit rate 0.069% among 330,000. GST-JMJD2C(1-420) H3K9me3 demethylation, DELFIA europium. Q9H3R0. AID 2099;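 active means more than half of a compound's replicate wells show inhibition beyond 50%, single wells judged on their own value; inconclusive means some, but no more than half, of replicates pass 50% inhibition; inactive means no replicate passes 50% inhibition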;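 further: signal counts dimethyl H3K9 product captured on neutravidin plate; 0% = median of DMSO wells and 100% = 0.3 times that DMSO median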
Target sequence (Q9H3R0 1-420 limits assumed): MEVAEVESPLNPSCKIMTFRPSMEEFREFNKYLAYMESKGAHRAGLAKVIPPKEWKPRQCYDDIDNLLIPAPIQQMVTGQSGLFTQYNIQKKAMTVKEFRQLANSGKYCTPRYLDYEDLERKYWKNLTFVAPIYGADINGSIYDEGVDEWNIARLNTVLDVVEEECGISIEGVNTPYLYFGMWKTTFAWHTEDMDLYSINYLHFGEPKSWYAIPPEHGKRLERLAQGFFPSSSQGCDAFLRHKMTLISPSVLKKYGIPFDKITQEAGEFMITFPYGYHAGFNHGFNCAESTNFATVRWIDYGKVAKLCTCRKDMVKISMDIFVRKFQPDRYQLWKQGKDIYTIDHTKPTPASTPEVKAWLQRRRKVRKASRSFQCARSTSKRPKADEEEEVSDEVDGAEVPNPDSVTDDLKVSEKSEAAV
HDAC3 inh: human HDAC3 inhibition; AID 2718; O15379; inhibition, % at 8.3 µM; recombinant HDAC3, fluorogenic peptide/trypsin coupled, fluorescence; hit rate 0.15% among 320,000; in the data active means inhibition above about 26%, passing the limit was not always enough; inconclusive means no clear call, values can overlap the other calls
Active calls of the source: *; ? = inconclusive; . = no result shown. Shown are actives, neighbours in structure and some others; about 1.6% of the full set was active somewhere.

SMILES	Pemphigus Ab inh	LANA-H2B inh	Arr AP2 block	T cell modulator	GASC-1 inh	HDAC3 inh
Cc1ccc(S(=O)(=O)N2CCCCC2)cc1NS(=O)(=O)c1ccccc1F	123	-1	-2	717	0	-3
C[C@@H]1NC(=O)c2cc([N+](=O)[O-])cc(I)c2NCC[C@@H](C(N)=O)NC(=O)[C@H](CC(N)=O)NC1=O	98	18*	.	146	6	14
COC(=O)C(C(=O)OC)c1ccc(-n2cccc2)cc1	115	-3	56*	213	-3	-7
Cc1nc2c(-c3ccccc3)c[nH]n2c(=O)c1Cc1ccccc1	64*	2	13	343	0	-24
Cc1nc2ccccc2cc1C(=O)N/N=C/c1cccs1	87	2	10	0.0*	-10	6
CC(C)n1c(O)c(/C=C2\C=NN=C2c2ccccc2)sc1=S	106	12*	-22	836	?	-2
FC(F)(F)c1cccnc1-n1cncn1	104	13*	19	219	-8	-1
Clc1ccccc1Cn1nnc2c(NCCN3CCOCC3)ncnc21	102	-1	2	447	91*	-2
CN(C)CCn1c2c(c(SCC(=O)Nc3ccc4c(c3)OCCO4)nc1=O)CCCC2	99	-1	-3	287	-3	0
Cc1ccc(OCCNC(=O)c2ccccc2N)cc1	46*	-1	10	99	-17	-9
CCCC(=O)N1CCCC(c2nc(-c3cccc(OC)c3)no2)C1 (stereo not drawn)	99	3	-1	508	-6	-6
CCc1nnc(NC(=O)CSc2nnc3c(n2)[nH]c2ccccc23)s1	32*	1	2	230	-10	-3
CC(=O)N1CCc2cc(S(=O)(=O)N3CCc4ccccc43)ccc21	110	-2	4	382	8	7
COc1ccc(NC(=O)COc2coc(CN3c4ccccc4CC3C)cc2=O)cc1 (stereo not drawn)	105	4	-9	168	8	.
CCc1noc(C)c1C(=O)N(C)CC(=O)Nc1ccc(Cl)c(Cl)c1	98	-2	-1	426	0	1
COc1cc(/C=C/C(=O)N2CCCC2)cc(OC)c1OC	104	9.1*	0	278	5	-4
O=C(c1ccc(Cl)c(Cl)c1)c1cnc(Nc2ccccc2)s1	-25*	2	8	490	2	5
CCc1ccc(CNC(=O)CCS(=O)(=O)Cc2ccc(C)cc2)cc1	99	-2	19	144	16	1
CCN(CC)CCNC(=O)c1ccc(NC(=O)C2CC(=O)N(c3ccc4c(c3)OCCO4)C2)cc1 (stereo not drawn)	126	61*	-8	131	2	-1
CCC1=NNc2cccc3c(OC)ccc1c23	.	7	.	335	3	31*
CCN(CC)c1ccc(S(=O)(=O)N2CCCCC2)cc1NC(=O)C1CCC1	115	71*	34	399	-1	3
CC(C)n1cc(CN2CCC(Oc3ccc(C(=O)N4CCCC4)cc3)CC2)cn1	120	49*	6	428	4	3
CCc1ccc(C(C)NC(=O)c2ccc(F)cc2)cc1 (stereo not drawn)	109	-1	29	226	14	5
Cc1cc(C)n2nc(SCC(=O)NC3CCCCC3C)nc2n1 (stereo not drawn)	104	3	0	427	5	-3
CC(C)(C)C(=O)N1CCCC1C(=O)O (stereo not drawn)	101	28*	25	116	-1	-5
SMILES	Pemphigus Ab inh	LANA-H2B inh	Arr AP2 block	T cell modulator	GASC-1 inh	HDAC3 inh
Cc1ccc(S(=O)(=O)N2CCOCC2)cc1NC(=O)c1ccc(F)cc1F	.	-3	8	466	2	-2
COc1ccc(N2CC(C(=O)Nc3nnc(SCC(=O)NCC4CCCO4)s3)CC2=O)cc1 (stereo not drawn)	110	34*	-3	761	4	-5
CCC(C)(C)NC(=O)c1ccc2c(c1)N(CC(=O)NC1CCCC1)C(=O)C(C)(C)O2	95	0	-1	182	5	1
CC(=O)N1CCCc2cc(S(=O)(=O)N3CCCC(C)C3)ccc21 (stereo not drawn)	107	-1	-11	569	-1	-3
CC(=O)Nc1ccc(NC(=O)Nc2ccc(C)c(C)c2)cc1	102	4	-10	108	-3	7
COc1ccc(/C=C/C(=O)NCC(=O)N=Nc2c(O)[nH]c3ccc([N+](=O)[O-])cc23)cc1	98	8	-1	173	-1	2
COc1ccc(CC(=O)Oc2ccc(C)cc2Br)cc1OC	109	-2	19	181	-7	2
CC(=O)Oc1cc(O)c2c(=O)c(OC(C)=O)c(-c3ccc(OC(C)=O)c(OC(C)=O)c3)oc2c1	105	1	9	65*	14	4
O=C(O)c1ccc(-c2ccc(/C=N/Nc3ccc([N+](=O)[O-])cc3)o2)cc1	6.2*	-1	11	252	7	-4
c1ccc2c(-c3cn4ccccc4n3)c[nH]c2c1	.	2	.	615	-19	-20
CCOC(=O)Cc1csc(NC(=O)CCC(=O)O)n1	126	6	4	632	-2	2
CCN(CC)CCNC(=O)CNC(=O)c1nn(-c2ccc(OC)c(OC)c2)c(=O)c2ccccc12	99	-5	6	231	8	1
COc1ccc(C(=O)NCc2ccc(-n3cccc3)cc2)cc1OC	93	4	11	294	3	5
CC(=O)c1cc(-c2ccccc2)n(CCC(=O)NC(C)(C)C)c1C	90	0	-5	170	-10	2
CCc1c(C)nc(SCC(=O)Nc2nc(-c3ccc(OC)cc3)cs2)[nH]c1=O	101	4	7	53*	3	.
COc1ccc(N2CCN(CCCn3cnc4c(OC)ncnc43)CC2)cc1	103	.	.	.	.	.
O=C1CCCN2N=C(SCC(=O)Nc3cccc(Cl)c3)SC2=N1	107	26*	4	162	-2	2
Cc1nc(SCC(=O)N2CCNC2=O)c2ccccc2n1	122	21*	15	182	2	3
C=C1/C=C(\C)C(C)(O)CC(O)CC(=O)C(O)C(O)C(C)CC(C)OC(=O)/C(C)=C/CC/C=C/C(OC)C(O)CC(C)C1 (stereo not drawn)	102	-5	2	396	.	6
O=C(NCc1cccc(F)c1)C1CCN(S(=O)(=O)Cc2ccccc2)CC1	.	0	10	424	73*	0
O=C(COC(=O)c1cc[n+]([O-])cc1)Nc1ccccc1Sc1ccccc1	110	140*	12	328	-7	-3
CC(=O)Nc1ccc(NC(=O)CSc2ccc(-c3ccc4c(c3)OCO4)nn2)cc1	60*	-5	7	233	-5	2
